Reference: ChEMBL document CHEMBL4351002, “Design, synthesis and antitumor study of a series of N-Cyclic sulfamoylaminoethyl substituted 1,2,5-oxadiazol-3-amines as new indoleamine 2, 3-dioxygenase 1 (IDO1) inhibitors” (Eur J Med Chem, 2019)

Columns and labels:
CT26 [1] = assay: Antitumour activity against mouse CT26 cells allografted in Balb/c mouse assessed as T/C at 100 mg/kg, po bid for 14 days starting 8 days post inoculation in presence of mouse PD-1 antibody at 10 mg/kg, ip biw for 2 weeks measured thrice per week relative to control
CT26 [2] = assay: Antitumour activity against mouse CT26 cells allografted in Balb/c mouse assessed as tumor growth inhibition at 100 mg/kg, po bid for 14 days starting 8 days post inoculation and measured thrice per week; assay type: functional; details: read-out: TGI
Procedure, shortened: (§1)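 Female BALB/c mice (4-6 weeks old) inoculated s.c. in the right lower flank with 0.3 x 10⁶ CT26 cells in 0.1 mL PBS. Dosing began on day 8 at about 49 mm³; 8 mice per group, stratified randomization by tumor volume. Caliper measurement thrice weekly, V = 0.5 a*b². TGI (%) = [1-(Ti-T0)/(Vi-V0)]×100 versus vehicle. One-way ANOVA with Games-Howell test.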

[3] = AUCinfinity in Sprague-Dawley rat at 3 mg/kg, po measured at 0.25 to 24 hrs by HPLC coupled LC-MS/MS analysis; assay type: ADME, organism-based; design: dose 3 mg/kg, route oral, time infinity; details: Sprague-Dawley, in vivo
Procedure, shortened: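 Oral gavage of 3 mg/kg as a suspension in DMSO/0.5% HPMC (5/95, v/v) to male SD rats (n = 3). Blood was sampled at 0.25, 0.5, 1, 2, 4, 8 and 24 h and held on wet ice. Serum was obtained by centrifugation, stored at -20 °C and analysed by LC-MS/MS. Values are the average of three runs.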

CT26 [4] = assay: Antitumour activity against mouse CT26 cells allografted in Balb/c mouse assessed as T/C at 100 mg/kg, po bid for 14 days starting 8 days post inoculation measured thrice per week relative to control
CT26 [5] = assay: Antitumour activity against mouse CT26 cells allografted in Balb/c mouse assessed as tumour volume at 100 mg/kg, po bid for 14 days starting 8 days post inoculation measured thrice per week (reference value: 1557 +/- 256 mm3); assay type: functional
Procedure, shortened: as §1

[6] = Toxicity in Balb/c mouse allografted with mouse CT26 cells assessed as change in body weight at 100 mg/kg, po bid for 14 days starting 8 days post inoculation measured thrice per week in presence of mouse PD-1 antibody at 10 mg/kg, ip biw for 2 weeks; details: in vivo

Question: What does the source list for O=S1(=O)NCCN1CCNc1nonc1/C(=N/O)Nc1ccc(F)c(Br)c1?
Answer: T/C (CT26 [1]): 54.1%; inhibition in vivo at 100 mg/kg (CT26 [2]): 7.3%; AUC(0-inf) [3]: 0.356 µg·h/mL; T/C at 100 mg/kg (CT26 [4]): 92.9%; Activity (CT26 [5]): 1447 mm3; Activity [6]: Non-Toxic
